Assay results gathered from unrelated publications.
Protocols differ between the studies behind these lines.
SP140: SP140 (Homo sapiens, UniProt Q13342)
ANKK1: Ankyrin repeat and protein kinase domain-containing protein 1 (ANKK1, Homo sapiens, UniProt Q8NFD2)

For `Cc1cnc(Nc2ccc(OCCN3CCCC3)cc2)nc1Nc1cccc(S(=O)(=O)NC(C)(C)C)c1`, the ΔTm was -0.01 °C (SP140; thermal stability, DSF; 10 µM).
`CC(C)(O)[C@H]1CC[C@H](Nc2ccc3ncc(-c4cccc(C(F)(F)F)c4)n3n2)CC1` has a remaining activity of 107% (Cyclin-dependent kinase 1, with cyclin E (CDK1, Homo sapiens, UniProt P06493); enzyme activity, inhibitor; 1 µM).
`CN(C)C1CCN(CC#Cc2nn(C3CCCC3)c3nc(NCc4ccccc4)ncc23)C1` (stereo not shown) has an inhibition of -1% (Proto-oncogene tyrosine-protein kinase Src (SRC, Homo sapiens, UniProt P12931); enzyme activity, inhibitor, FRET; 0.1 µM).
For `CC(C)(C)c1nc(-c2cccc(NS(=O)(=O)c3c(F)cccc3F)c2F)c(-c2ccnc(N)n2)s1`, the remaining activity was 57% (Cyclin-dependent kinase 1, with cyclin E1 (CDK1, Homo sapiens, UniProt P06493); enzyme activity, inhibitor, radiometric; 1 µM).
For `Oc1ccc(-c2nc(-c3ccncc3)c(-c3ccc(F)cc3)[nH]2)cc1`, the ΔTm was 0.36 °C (SP140; thermal stability, DSF; 10 µM).
For `CC(C)(C)c1nc2c(s1)c1nc(N)ncc1c1ccc(NS(=O)(=O)c3c(F)cccc3F)c(F)c12`, the remaining activity was 100% (Cyclin-dependent kinase 1, with cyclin A2 (CDK1, Homo sapiens, UniProt P06493); enzyme activity, inhibitor, radiometric; 1 µM).
For `OCc1cc(C(O)CNCCCCCCOCCCCc2ccccc2)ccc1O` (stereo not shown), the inhibition was 9% (C-X-C chemokine receptor type 4 (CXCR4, Homo sapiens, UniProt P61073); calcium signal, antagonist; U87.CD4.CXCR4; 0.8 µM).
`Cc1ccc(C(=O)Nc2ccc(CN3CCN(C)CC3)c(C(F)(F)F)c2)cc1C#Cc1cnc2cccnn12` has a remaining signal of 56% (ANKK1; cell-free assay; 23.5 nM).
The Km of `Oc1c(Br)cc(Oc2ccc(Br)cc2Br)cc1Br` is reported as 4.23 µM (Sulfotransferase 1E1 (SULT1E1, Homo sapiens, UniProt P49888); enzyme activity, substrate).
`Cc1cc2c(cc1N1C(=O)c3cccc4c(Cl)ccc(c34)C1=O)n(C)c(=O)n2C` has a ΔTm of -0.9 °C (SP140; thermal stability, DSF; 10 µM).
`CCCOc1ccc(OC)c(F)c1C(=O)c1ccc(C(=O)N[C@@H]2CNC[C@H]2NC(=O)c2ccc3[nH]ncc3c2)cc1` has a remaining activity of 16% (Serine/threonine-protein kinase Sgk2 (SGK2, Homo sapiens, UniProt Q9HBY8); enzyme activity, inhibitor; 0.5 µM).
With `Cc1ccc(S(=O)(=O)Nc2ccc(-n3nc(C(F)(F)F)cc3C(F)(F)F)cc2)cc1` the remaining activity was 60% (Calcium release-activated calcium channel protein 1 (Rattus norvegicus, UniProt Q5M848); ion current, inhibitor, patch clamp; RBL-2H3; 3 µM).
The remaining signal of `Nc1ncnc2occ(-c3ccc(NC(=O)Nc4cc(C(F)(F)F)ccc4F)cc3)c12` is reported as 3.6% (ANKK1; cell-free assay; 20 µM).
